Publication PMC3337761 (Drug Development and Industrial Pharmacy, 2010)
Converted amounts (≈) assume the structure as drawn.

Experiments:
[1] = Solubility in solvents; type: physicochemical
[2] = Pharmacokinetics in rhesus macaques; type: in vivo, Rhesus Macaques (Macaca mulatta)
Summary of the method: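 Two rhesus macaques, fasted overnight with water allowed. Oral powder was mixed into a chocolate treat, with dose set by the amount eaten. After a 2-week washout, i.v. dosing used 5 mg/mL in 25% Cremophor EL/75% PBS. Ketamine 10 mg/kg i.m. for sampling. EDTA plasma taken pre-dose to 24 h, C18 SPE, then LC-ESI-MS (m/z 277; analogue internal standard; calibration 25 nM–2.5 µM). F = dose-normalised AUC po/iv.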

[3] = male, rhesus monkey, plasma, iv, 5 mg/kg
[4] = male, rhesus monkey, plasma, po, 50 mg/kg

SMILES: Clc1ccccc1C(c1ccccc1)(c1ccccc1)n1cccn1 [TRAM-34, 1-[(2-chlorophenyl)-diphenylmethyl]-1H-pyrazole]
- solubility ([1]; ethanol, organic solvent or mixture): 4000 µg/mL (≈ 11.6 mM)
- solubility in water ([1]; water): practically insoluble in water
- AUC(0-t) [2, 3]: 3.64 µM·h
- Vd [2, 3]: 11.1 L/kg
- clearance [2, 3]: 53.3 mL/min/kg
- bioavailability ([2]; male, rhesus monkey, plasma, oral, 50 mg/kg): 0.3%
- AUC(0-t) [2, 4]: 0.103 µM·h
- Cmax [2, 4]: 22.5 nM
- Tmax [2, 4]: 2 h
- Vd ([2]; oral powder without enteric coating, 50 mg/kg, Rhesus Macaques): 6.5 L/kg
